Values after ≈ are worked out from the molar mass of the structure shown. Where two headings read alike, the source gives them in different places.
Experiments:
MurX = target: T1, MurX (Mycobacterium tuberculosis, UniProt P9WMW7); experiment: MurX enzyme inhibitory assay; type: biochemical, M. tuberculosis
T1 sequence (P9WMW7 1-359): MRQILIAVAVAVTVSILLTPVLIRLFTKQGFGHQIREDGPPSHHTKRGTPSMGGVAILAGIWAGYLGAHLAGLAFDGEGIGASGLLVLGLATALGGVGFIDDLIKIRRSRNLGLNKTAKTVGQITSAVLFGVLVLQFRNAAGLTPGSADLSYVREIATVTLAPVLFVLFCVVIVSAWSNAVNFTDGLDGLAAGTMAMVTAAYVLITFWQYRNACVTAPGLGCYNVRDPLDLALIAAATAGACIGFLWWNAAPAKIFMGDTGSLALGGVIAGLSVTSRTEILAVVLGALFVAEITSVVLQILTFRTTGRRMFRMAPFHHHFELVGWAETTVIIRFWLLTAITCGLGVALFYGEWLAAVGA

[1] = tested on: non-replicating M. tuberculosis H37Rv (pFCA-luxAB); experiment: microbe, parasite or virus in culture; type: cell-based; conditions: Mycobacterium tuberculosis, read-out: MIC μg/mL (LORA)
[2] = tested on: HepG2 human hepatoblastoma cells; experiment: Cytotoxicity assay; type: cell-based; conditions: HepG2, read-out: IC50 μg/mL HepG2 cells
M. tuberculosis = type: cell-based, Mycobacterium tuberculosis; conditions: for time to kill Mtb completely (100%): 2× MIC: capuramycin 24.0 μg/mL; for time to kill Mtb completely (100%) / time to kill 50% of Mtb: UT-01320 3.0 μg/mL; for time to kill 50% of Mtb: 2× MIC: rifampicin 0.4, INH 1.0 (so in the source)
M. tuberculosis H37Rv = experiment: MIC, microplate alamar blue assay; type: cell-based; conditions: Mycobacterium tuberculosis
E. coli RNA polymerase = E. coli RNA polymerase (Escherichia coli, UniProt P0A8T7+P0A8V2); experiment: RNA polymerase assay; type: biochemical
Mtb = experiment: Micro dilution broth checkerboard; type: cell-based, Mycobacterium tuberculosis
Cytotoxicity assay = type: cell-based; conditions: monkey, Vero monkey kidney cells (ATCC CCL-81)
Procedure, shortened: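 Vero kidney cells grown in 96-well plates in ATCC-formulated Eagle's Minimum Essential Medium and exposed to test compound. Each plate includes reference drugs of known toxicity as controls. Cytopathic effect is read by MTT assay after incubation, and IC50 is reported.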

M. smegmatis ATCC607 = experiment: MIC, broth dilution; type: cell-based, Mycobacterium smegmatis; conditions: M. smegmatis ATCC607, broth dilution method
E. faecium ATCC 349 = experiment: MIC, broth dilution; type: cell-based; conditions: Enterococcus faecium, ATCC349
E. coli ATCC 25019 = experiment: MIC, broth dilution; type: cell-based; conditions: Escherichia coli, ATCC25019
P. aeruginosa ATCC 27853 = experiment: MIC, broth dilution; type: cell-based; conditions: Pseudomonas aeruginosa, ATCC27853
S. aureus RNA polymerase = S. aureus RNA polymerase (Staphylococcus aureus, UniProt P47768+Q2G0N5); experiment: RNA polymerase assay; type: biochemical
[3] = target: M. smegmatis RNA polymerase (Mycolicibacterium smegmatis, UniProt A0QS66+P60281); experiment: RNA polymerase assay; type: biochemical
[4] = target: bacterial RNA polymerases; experiment: RNA polymerase assays, enzyme not given; type: biochemical; conditions: read-out: IC50, bacterial RNA polymerases; abstract
[5] = tested on: electron transport systems; experiment: Inhibition of electron transport systems; type: cell-based
menaquinone biosynthesis = type: biochemical
[6] = target: T2, Mtb serine/threonine kinase PKnA (Mycobacterium tuberculosis, UniProt P9WI83); experiment: Ser/Thr protein kinase assay; type: biochemical, M. tuberculosis
T2 sequence (P9WI83 1-431): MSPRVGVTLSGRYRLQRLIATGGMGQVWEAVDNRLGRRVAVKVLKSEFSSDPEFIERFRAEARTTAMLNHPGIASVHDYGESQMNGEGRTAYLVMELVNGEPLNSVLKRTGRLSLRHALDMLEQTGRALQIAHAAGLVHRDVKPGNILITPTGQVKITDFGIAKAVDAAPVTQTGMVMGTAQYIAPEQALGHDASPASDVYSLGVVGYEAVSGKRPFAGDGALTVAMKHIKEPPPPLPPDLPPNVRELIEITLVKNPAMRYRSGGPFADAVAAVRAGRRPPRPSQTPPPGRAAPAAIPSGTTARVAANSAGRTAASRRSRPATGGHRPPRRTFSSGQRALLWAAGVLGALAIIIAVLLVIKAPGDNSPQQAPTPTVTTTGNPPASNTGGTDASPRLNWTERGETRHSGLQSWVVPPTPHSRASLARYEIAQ

[7] = target: Mtb serine/threonine kinase PknB (Mycobacterium tuberculosis, UniProt P9WI81); experiment: Ser/Thr protein kinase assay; type: biochemical, M. tuberculosis
DNA gyrase = DNA gyrase (Escherichia coli, UniProt P0AES4+P0AES6); experiment: DNA topoisomerase II - DNA supercoiling assay; type: biochemical
Chain of DNA gyrase (P0AES4 whole entry, one chain of several): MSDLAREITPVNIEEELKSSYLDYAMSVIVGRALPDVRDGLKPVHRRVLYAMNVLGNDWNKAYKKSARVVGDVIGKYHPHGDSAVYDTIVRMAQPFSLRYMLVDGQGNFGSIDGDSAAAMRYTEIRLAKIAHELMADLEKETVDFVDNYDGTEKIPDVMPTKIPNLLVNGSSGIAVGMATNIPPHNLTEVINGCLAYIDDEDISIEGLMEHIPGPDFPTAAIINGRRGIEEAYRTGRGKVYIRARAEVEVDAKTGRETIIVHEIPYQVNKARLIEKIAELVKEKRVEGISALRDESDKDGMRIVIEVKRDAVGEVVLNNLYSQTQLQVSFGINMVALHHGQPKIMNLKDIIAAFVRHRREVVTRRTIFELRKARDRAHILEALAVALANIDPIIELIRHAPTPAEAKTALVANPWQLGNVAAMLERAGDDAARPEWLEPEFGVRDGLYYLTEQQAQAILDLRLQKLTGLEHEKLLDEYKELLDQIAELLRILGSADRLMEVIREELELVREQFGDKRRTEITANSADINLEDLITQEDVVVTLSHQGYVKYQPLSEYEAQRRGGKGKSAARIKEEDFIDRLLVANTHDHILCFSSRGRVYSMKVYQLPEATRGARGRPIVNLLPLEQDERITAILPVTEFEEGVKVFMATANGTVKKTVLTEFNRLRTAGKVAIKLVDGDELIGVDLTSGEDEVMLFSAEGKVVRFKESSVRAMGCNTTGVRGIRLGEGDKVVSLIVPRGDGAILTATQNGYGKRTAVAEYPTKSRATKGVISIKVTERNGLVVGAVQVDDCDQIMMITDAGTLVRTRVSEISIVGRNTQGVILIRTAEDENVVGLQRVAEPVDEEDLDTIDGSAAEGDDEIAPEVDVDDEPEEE

Chain of E. coli RNA polymerase (P0A8V2 whole entry): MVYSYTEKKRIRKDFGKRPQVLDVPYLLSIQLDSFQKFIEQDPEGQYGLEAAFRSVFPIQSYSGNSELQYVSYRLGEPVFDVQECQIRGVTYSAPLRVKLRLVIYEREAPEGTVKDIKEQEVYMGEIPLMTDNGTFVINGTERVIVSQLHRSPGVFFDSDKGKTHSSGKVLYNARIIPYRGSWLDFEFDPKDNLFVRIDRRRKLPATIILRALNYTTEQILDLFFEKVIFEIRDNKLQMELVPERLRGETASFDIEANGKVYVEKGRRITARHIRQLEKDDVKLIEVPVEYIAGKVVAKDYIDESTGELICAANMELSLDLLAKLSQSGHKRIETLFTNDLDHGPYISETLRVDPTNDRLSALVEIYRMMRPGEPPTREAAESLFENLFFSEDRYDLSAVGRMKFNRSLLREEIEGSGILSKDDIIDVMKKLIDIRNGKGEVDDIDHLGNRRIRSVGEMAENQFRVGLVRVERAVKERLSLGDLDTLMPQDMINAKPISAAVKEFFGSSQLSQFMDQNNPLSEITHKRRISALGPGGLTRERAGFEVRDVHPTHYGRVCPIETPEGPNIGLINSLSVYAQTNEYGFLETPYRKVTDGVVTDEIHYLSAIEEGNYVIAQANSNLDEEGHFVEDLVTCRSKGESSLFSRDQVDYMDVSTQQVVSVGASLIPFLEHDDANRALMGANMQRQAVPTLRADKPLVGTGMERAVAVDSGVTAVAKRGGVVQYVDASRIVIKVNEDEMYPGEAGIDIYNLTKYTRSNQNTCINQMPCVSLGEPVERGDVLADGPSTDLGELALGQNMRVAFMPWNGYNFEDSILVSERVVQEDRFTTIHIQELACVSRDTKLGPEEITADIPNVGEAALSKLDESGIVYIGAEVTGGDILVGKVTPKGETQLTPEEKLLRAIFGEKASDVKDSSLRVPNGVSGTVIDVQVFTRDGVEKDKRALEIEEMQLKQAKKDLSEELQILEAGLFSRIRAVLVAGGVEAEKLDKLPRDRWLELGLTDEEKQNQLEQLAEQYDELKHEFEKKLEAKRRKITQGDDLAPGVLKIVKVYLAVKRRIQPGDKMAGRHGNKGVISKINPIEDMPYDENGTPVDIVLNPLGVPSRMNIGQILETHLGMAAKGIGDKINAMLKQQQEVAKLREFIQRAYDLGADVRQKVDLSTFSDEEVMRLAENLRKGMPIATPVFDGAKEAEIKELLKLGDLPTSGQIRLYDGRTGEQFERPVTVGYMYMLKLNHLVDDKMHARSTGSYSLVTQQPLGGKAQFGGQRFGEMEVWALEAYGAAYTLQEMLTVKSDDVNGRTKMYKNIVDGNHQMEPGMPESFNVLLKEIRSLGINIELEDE
Chain of E. coli RNA polymerase (P0A8T7 whole entry): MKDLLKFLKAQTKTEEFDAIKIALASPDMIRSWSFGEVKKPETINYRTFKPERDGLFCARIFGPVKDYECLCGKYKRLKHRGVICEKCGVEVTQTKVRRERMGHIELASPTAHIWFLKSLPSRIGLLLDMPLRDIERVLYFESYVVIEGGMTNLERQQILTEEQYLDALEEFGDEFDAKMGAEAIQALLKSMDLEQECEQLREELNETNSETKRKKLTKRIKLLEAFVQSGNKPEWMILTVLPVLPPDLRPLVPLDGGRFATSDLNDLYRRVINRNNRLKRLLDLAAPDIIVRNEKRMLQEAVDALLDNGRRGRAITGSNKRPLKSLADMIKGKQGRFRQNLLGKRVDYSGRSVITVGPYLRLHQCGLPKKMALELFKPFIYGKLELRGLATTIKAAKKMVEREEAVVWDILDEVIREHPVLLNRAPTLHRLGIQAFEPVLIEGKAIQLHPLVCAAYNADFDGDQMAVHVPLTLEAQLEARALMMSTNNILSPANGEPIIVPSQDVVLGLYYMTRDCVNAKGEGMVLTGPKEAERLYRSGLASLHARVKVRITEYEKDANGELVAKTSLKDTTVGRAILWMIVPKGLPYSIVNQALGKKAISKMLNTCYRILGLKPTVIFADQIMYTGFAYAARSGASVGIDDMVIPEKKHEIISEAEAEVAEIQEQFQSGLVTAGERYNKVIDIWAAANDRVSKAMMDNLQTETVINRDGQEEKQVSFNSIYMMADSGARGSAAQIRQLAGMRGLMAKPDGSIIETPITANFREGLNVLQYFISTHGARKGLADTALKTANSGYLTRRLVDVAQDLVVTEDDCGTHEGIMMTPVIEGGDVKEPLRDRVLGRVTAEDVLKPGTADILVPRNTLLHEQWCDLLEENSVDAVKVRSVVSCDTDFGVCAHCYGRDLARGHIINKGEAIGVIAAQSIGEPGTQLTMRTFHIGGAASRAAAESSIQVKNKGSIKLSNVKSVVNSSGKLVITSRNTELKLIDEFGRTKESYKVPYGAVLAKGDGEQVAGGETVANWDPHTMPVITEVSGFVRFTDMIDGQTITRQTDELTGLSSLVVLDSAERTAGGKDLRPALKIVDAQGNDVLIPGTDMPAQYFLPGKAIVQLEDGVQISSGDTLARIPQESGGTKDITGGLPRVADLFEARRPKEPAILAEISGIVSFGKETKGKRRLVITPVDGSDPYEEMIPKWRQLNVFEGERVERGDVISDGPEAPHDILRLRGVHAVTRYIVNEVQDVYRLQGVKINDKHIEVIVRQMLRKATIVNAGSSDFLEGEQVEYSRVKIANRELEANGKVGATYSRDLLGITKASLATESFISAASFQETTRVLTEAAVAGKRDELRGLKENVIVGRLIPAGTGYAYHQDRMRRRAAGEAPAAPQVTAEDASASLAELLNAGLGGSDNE
Chain of E. coli RNA polymerase (P0A7Z4 whole entry partner): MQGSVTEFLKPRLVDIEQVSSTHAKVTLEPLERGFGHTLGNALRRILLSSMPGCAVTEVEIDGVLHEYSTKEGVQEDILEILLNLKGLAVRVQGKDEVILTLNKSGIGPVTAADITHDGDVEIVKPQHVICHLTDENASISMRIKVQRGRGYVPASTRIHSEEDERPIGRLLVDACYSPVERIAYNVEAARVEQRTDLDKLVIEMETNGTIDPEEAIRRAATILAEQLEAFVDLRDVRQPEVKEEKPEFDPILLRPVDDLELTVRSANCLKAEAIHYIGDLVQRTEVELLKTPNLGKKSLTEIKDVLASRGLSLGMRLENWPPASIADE
Chain of E. coli RNA polymerase (P0A800 whole entry partner): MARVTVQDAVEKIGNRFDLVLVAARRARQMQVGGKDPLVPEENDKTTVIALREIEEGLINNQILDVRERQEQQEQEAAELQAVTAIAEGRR
Chain of Mtb serine/threonine kinase PknB (P9WI81 whole entry): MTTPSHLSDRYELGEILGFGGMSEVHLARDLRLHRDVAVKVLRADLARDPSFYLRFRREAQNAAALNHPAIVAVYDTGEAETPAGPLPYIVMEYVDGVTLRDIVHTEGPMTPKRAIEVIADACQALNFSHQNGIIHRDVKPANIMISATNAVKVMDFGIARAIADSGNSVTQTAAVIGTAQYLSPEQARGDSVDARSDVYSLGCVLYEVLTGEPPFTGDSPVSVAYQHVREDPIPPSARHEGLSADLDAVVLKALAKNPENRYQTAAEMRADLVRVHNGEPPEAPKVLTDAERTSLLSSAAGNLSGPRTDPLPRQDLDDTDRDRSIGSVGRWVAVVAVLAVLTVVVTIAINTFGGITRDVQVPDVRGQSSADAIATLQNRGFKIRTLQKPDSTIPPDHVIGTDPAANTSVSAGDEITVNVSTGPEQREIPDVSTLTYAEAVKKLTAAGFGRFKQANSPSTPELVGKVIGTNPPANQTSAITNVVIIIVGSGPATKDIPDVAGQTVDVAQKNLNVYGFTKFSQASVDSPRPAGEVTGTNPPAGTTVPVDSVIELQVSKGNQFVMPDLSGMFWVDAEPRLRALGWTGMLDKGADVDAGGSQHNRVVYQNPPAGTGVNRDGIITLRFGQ

Row | SMILES | IC50 (MurX) | MIC [1] | IC50 [2] | time to kill Mtb completely (100%) (M. tuberculosis) | MIC (M. tuberculosis H37Rv; read-out: MIC μg/mL (MABA)) | MIC (M. tuberculosis H37Rv) | time to kill 50% of Mtb (M. tuberculosis) | IC50 (E. coli RNA polymerase) | further results
1 | COC1C(O)C(n2ccc(=O)[nH]c2=O)OC1C(OC1OC(C(=O)NC2CCCCNC2=O)=CC(O)C1O)C(N)=O (stereo not drawn) [Capuramycin (1), 6-{Carbamoyl-[5-(2,4-dioxo-3,4-dihydro-2H-pyrimidin-1-yl)-4-hydroxy-3-methoxy-tetrahydro-furan-2-yl]-methoxy}-4,5-dihydroxy-5,6-dihydro-4H-pyran-2-carboxylic acid (2-oxo-azepan-3-yl)-amide] | 127 nM | > 100 µg/mL | > 400 µg/mL | 2 days |  |  |  |  | log10 CFU/mL reduction (M. tuberculosis; in 1 day, 24.0 μg/mL (2× MIC)): ≥ 3.0 log10 CFU/mL
2 | CC[C@@H](CO)NCCN[C@@H](CC)CO [Ethambutol (EMB), Ethambutol] |  | > 100 µg/mL | > 400 µg/mL |  | 0.78 µg/mL (≈ 3.82 µM) |  |  |  | 
3 | NNC(=O)c1ccncc1 [Isoniazid (INH), Isoniazid] |  | > 100 µg/mL | > 400 µg/mL |  | 0.04 to 0.1 µg/mL (≈ 0.292 to 0.729 µM) | 0.04 to 0.1 µg/mL (≈ 0.292 to 0.729 µM) |  |  | 
4 | CO[C@H]1/C=C/O[C@@]2(C)Oc3c(C)c(O)c4c(O)c(c(/C=N/N5CCN(C)CC5)c(O)c4c3C2=O)NC(=O)/C(C)=C\C=C\[C@H](C)[C@H](O)[C@@H](C)[C@@H](O)[C@@H](C)[C@H](OC(C)=O)[C@@H]1C [Rifampicin (RFP), Rifampicin] |  |  | > 400 µg/mL |  | 0.2 µg/mL (≈ 0.243 µM) | 0.2 µg/mL (≈ 0.243 µM) | over 7 days | 120 nM | 
5 | COC1C(O)C(n2ccc(=O)[nH]c2=O)OC1C(OC1OC(C(=O)Nc2ccc(F)c(F)c2)=CC(O)C1O)C(N)=O (stereo not drawn) [SQ 641 (2), 6-{Carbamoyl-[5-(2,4-dioxo-3,4-dihydro-2H-pyrimidin-1-yl)-4-hydroxy-3-methoxy-tetrahydro-furan-2-yl]-methoxy}-4,5-dihydroxy-5,6-dihydro-4H-pyran-2-carboxylic acid (3,4-difluoro-phenyl)-amide] | 98 nM | > 100 µg/mL | > 400 µg/mL |  |  |  |  |  | MIC (μg/mL) CA and CB (concentration in combination) (Mtb; pair SQ 641 0.10 + UT-01320 0.08): 0.10 µg/mL; MIC (μg/mL) CA and CB (concentration in combination) (Mtb; pair SQ 641 0.10 + UT-01320 0.16): 0.10 µg/mL; MIC (μg/mL) CA and CB (concentration in combination) (Mtb; pair SQ 641 0.10 + UT-01320 0.32): 0.10 µg/mL; MIC (μg/mL) CA and CB (concentration in combination) (Mtb; pair SQ 641 0.10 + UT-01320 0.645): 0.10 µg/mL; MIC (μg/mL) CA and CB (concentration in combination) (Mtb; pair SQ 641 0.10 + UT-01320 1.29): 0.10 µg/mL
6 | COC1C(C(OC2OC(C(=O)NC3CCCCNC3=O)=CC(O)C2O)C(N)=O)OC(n2ccc(=O)[nH]c2=O)C1OC (stereo not drawn) [UT-01320 (3), 6-{Carbamoyl-[5-(2,4-dioxo-3,4-dihydro-2H-pyrimidin-1-yl)-3,4-dimethoxy-tetrahydro-furan-2-yl]-methoxy}-4,5-dihydroxy-5,6-dihydro-4H-pyran-2-carboxylic acid (2-oxo-azepan-3-yl)-amide] | > 100000 nM | 2.58 µg/mL (≈ 4.42 µM) | > 400 µg/mL | ≤ 5 days |  | 1.5 µg/mL (≈ 2.57 µM) | ≤ 3 days | 100 to 150 nM | MurX enzyme inhibitory activity (MurX): did not interfere with MurX; MurX enzyme inhibitory activity (MurX; listed as 3): did not exhibit MurX enzyme inhibitory activity even at high concentrations; IC50 (Cytotoxicity assay): > 400 µg/mL; time to kill 100% of Mtb (M. tuberculosis; 4× MIC: UT-01320 6.0 μg/mL): ≤ 3 days; MIC (M. smegmatis ATCC607): >200 µg/mL; MIC (E. faecium ATCC 349): > 200 µg/mL; MIC (E. coli ATCC 25019): > 200 µg/mL; MIC (P. aeruginosa ATCC 27853): > 200 µg/mL; IC50 (S. aureus RNA polymerase): 100 to 150 nM; IC50 [3]: 100 to 150 nM; IC50 [4]: 100 to 150 nM; inhibition of electron transport systems [5]: did not inhibit; inhibition of menaquinone biosynthesis (menaquinone biosynthesis): did not inhibit; inhibition of Mtb serine/threonine kinase PKnA [6]: did not inhibit; inhibition of Mtb serine/threonine kinase PknB [7]: did not inhibit; inhibition of DNA gyrase (DNA gyrase): did not inhibit

Source: paper PMC4382465 (The Journal of antibiotics, 2014)
